Read-outs that look alike come from different tables or passages of the source. Each block holds one molecule with its values, some of them ahead of it.
Key:
ERα [1] = experiment: PI3K activation; assay type: cell-based; details: COS7 ERα-GFP
COS7 cells = experiment: PI3K activation; assay type: cell-based; details: 10 µM, COS7 lacking ERα, ERβ and GPER
Outline: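 COS7 cells carry no endogenous ERα, ERβ or GPER. They are transfected with PH-mRFP1 alone (¼ the recommended amount, Lipofectamine2000), grown on coverslips and serum-starved 24 h in phenol red-free RPMI. Cells are stimulated with compounds at 10 µM, fixed in 2% PFA, and scored by confocal microscopy for nuclear translocation of the PIP3 reporter.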

ERα or ERβ = details: ERα- or ERβ-expressing cells; cited from earlier work
ERβ [2] = details: high concentrations (≥10 µM); cited from earlier work
ERβ [3] = assay type: binding
Outline: (§1)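 COS7 cells are transiently transfected (Lipofectamine2000) with ERα-GFP or ERβ-GFP and serum-starved 24 h. About 5×10⁴ cells are incubated 20 min with test compound, then an equal volume of 20 nM E2-Alexa633 in saponin permeabilization buffer is added. After 10 min at RT, cells are washed in PBS/2% BSA and read by high-throughput flow cytometry.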

ERα [4] = details: cited from earlier work
ERα [5] = assay type: binding
Outline: as §1

ERα/β = ERα/β (Homo sapiens, UniProt P03372); experiment: ERE-GFP reporter activation/inhibition assay in MCF-7 cells; assay type: cell-based; details: for inhibition of E2-induced ERE response: 1 nM E2
Sequence of ERα/β (P03372 whole entry): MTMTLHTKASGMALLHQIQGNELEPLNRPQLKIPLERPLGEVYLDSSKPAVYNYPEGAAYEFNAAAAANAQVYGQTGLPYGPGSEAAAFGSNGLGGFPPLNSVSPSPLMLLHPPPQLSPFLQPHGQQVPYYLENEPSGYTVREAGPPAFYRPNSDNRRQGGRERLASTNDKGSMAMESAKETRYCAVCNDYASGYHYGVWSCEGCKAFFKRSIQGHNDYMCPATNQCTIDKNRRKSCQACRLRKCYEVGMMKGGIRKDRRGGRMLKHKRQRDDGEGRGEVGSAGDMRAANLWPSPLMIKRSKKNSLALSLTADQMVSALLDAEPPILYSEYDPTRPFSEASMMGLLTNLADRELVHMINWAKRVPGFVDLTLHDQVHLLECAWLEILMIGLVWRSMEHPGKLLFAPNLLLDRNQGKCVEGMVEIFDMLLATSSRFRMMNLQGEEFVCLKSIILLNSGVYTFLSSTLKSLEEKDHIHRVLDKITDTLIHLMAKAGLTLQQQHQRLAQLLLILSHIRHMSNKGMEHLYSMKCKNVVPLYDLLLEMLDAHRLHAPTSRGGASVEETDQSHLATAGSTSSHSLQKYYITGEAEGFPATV

GPER [6] = biological target: T1, GPER (Homo sapiens, UniProt Q99527); experiment: PI3K activation; assay type: cell-based; details: COS7 GPER-GFP, 1 µM G36 preincubated 20 min
T1 sequence (Q99527 whole entry, species assumed): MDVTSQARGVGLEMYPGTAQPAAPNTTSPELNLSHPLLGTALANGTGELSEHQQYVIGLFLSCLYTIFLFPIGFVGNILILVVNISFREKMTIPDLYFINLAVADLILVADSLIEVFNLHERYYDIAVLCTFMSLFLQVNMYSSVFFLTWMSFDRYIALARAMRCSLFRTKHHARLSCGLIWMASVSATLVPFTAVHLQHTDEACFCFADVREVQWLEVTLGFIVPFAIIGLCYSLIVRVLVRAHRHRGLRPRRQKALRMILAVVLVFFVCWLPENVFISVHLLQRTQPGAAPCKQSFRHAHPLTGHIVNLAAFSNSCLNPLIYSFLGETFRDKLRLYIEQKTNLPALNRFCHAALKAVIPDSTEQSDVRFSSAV
Outline: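 COS7 cells are cotransfected (Lipofectamine2000) with GPER-GFP and PH-mRFP1, the latter at ¼ the recommended amount. […] Cells are fixed in 2% PFA and imaged by confocal microscopy for PH-mRFP1 nuclear translocation as the PI3K read-out.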

[7] = system: endogenous purinergic receptors; experiment: Calcium mobilization by ATP in SKBr3 cells; assay type: cell-based; details: 10 µM G36, SKBr3
Outline: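 SKBr3 cells are loaded with 3 µM indo1-AM and 0.05% pluronic acid in HBSS for 1 h at RT, washed, and assayed at 2×10⁶ cells/mL. Calcium is read ratiometrically (ex 340/em 400/490 nm) at 37°C in a stirred spectrofluorometer. Cells are pretreated with 10 µM test compound, then given 1 µM ATP to engage endogenous purinergic receptors.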

GPER [8] = biological target: T1, GPER; experiment: Intracellular calcium mobilization in SKBr3 cells; assay type: cell-based
Outline: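 SKBr3 cells are loaded with 3 µM indo1-AM and 0.05% pluronic acid in HBSS for 1 h at RT, washed, and assayed at 2×10⁶ cells/mL. Calcium is read ratiometrically (ex 340 nm, em 400/490 nm) at 37°C with stirring. […] Responses are normalized to agonist plus DMSO vehicle, and IC50 is taken from the dose-response curve.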

GPER [9] = biological target: T1, GPER; experiment: ERK activation; assay type: cell-based
uterine epithelia = experiment: Mouse uterine estrogenicity assay; assay type: in vivo; details: s.c., 18 hr
[10] = entire range of concentrations tested

Compound: C[C@]12CC[C@@H]3c4ccc(O)cc4CC[C@H]3[C@@H]1CC[C@@H]2O [E2, 17β-estradiol, reference compound]
activation of PI3K (nuclear translocation of PH-RFP) (ERα [1]): activate PI3K | activation of PI3K (nuclear translocation of PH-RFP) (COS7 cells): no activation of PI3K

Compound: Brc1cc2c(cc1[C@@H]1Nc3ccccc3[C@@H]3C=CC[C@@H]31)OCO2 [G15]
rapid signaling events via MAPK or PI3K pathways (ERα or ERβ): does not mediate rapid signaling events | binding to ERβ (ERβ [2]): weak binding | binding to ERβ (competition of E2-Alexa633) (ERβ [3]; highest concentration, 10 µM): weak but significant binding | binding to ERα (ERα [4]; high concentrations (≥10 µM)): weak binding | binding to ERα (competition of E2-Alexa633) (ERα [5]; highest concentration, 10 µM): weak but significant binding | inhibition of E2-induced ERE response (ERα/β; 1 µM compound): no significant effect | ERE reporter activity compared to maximal E2 response (ERα/β; 1 µM, Fig. 5): ~ 15% | inhibition of E2-induced ERE response (ERα/β; 10 µM compound): ~ 30% | inhibitory effects on estrogen-induced transcription (ERα/β; E2 at 10 nM (data not shown)): absent | ERE activation (ERα/β; concentrations 1–10 µM, Fig. 2): 15–20% | activation of the ERE reporter (of E2 response) (ERα/β; high doses (≥1 µM), 24 h, MCF-7 ERE-GFP): ≤ 20%

inhibition of E2-induced PI3K activation (GPER [6]): effectively inhibited | effect on basal calcium level in cells (GPER [8]; 10 µM G36 alone, SKBr3): did not alter | IC50 (GPER [8]; IC50, inhibition of E2-mediated calcium mobilization, SKBr3, E2 200 nM): 112 nM | IC50 (GPER [8]; IC50, inhibition of G-1-mediated calcium mobilization, SKBr3, G-1 200 nM): 165 nM | effect on E2-induced ERK activation (GPER [9]; SKBr3, E2 10 nM, 1 µM antagonist pre-incubated 15 min): significant decrease | effect on EGF-induced ERK activation (GPER [9]; SKBr3, EGF 10 ng/mL, 1 µM antagonist): unchanged | effect on G-1-induced ERK activation (GPER [9]; SKBr3, G-1 10 nM, 1 µM antagonist pre-incubated 15 min): significant decrease | inhibition at 10 µM (ERα/β; MCF7, read-out: inhibition of E2-induced ERE response): < 5% | ERE response elicited (ERα/β; concentrations up to 1 µM): no significant ERE response | antagonism of E2-mediated ERE response (ERα/β; concentrations up to 10 µM): no ability to antagonize
Compound: CC(C)c1ccc2c(c1)C1C=CCC1C(c1cc3c(cc1Br)OCO3)N2 (stereo not drawn) [G36, 4-(6-Bromo-benzo[1,3]dioxol-5-yl)-8-isopropyl-3a,4,5,9b-tetrahydro-3H-cyclopenta[c]quinoline]
inhibition of calcium mobilization by 1 µM ATP [7]: no inhibition | inhibition of E2-mediated PI3K activation (ERα [1]; 1 µM G36 preincubated 20 min): did not inhibit | binding to ERβ (competition of E2-Alexa633) (ERβ [3]; [10]): lacking detectable binding activity | activation of PI3K (nuclear translocation of PH-RFP) (COS7 cells): no activation of PI3K | binding to ERα (competition of E2-Alexa633) (ERα [5]; [10]): lacking detectable binding activity | effect on proliferation compared to E2 treatment (uterine epithelia; G36 50 ug/kg with E2 10 ug/kg): significant decrease in proliferation | effect on proliferative response to G-1 (uterine epithelia; G36 50 ug/kg with G-1 10 ug/kg): completely abrogated | uterine epithelial proliferation (Ki-67 positivity), compound alone (uterine epithelia; ovariectomized C57Bl6 mice, E2 10 ug/kg, G-1 10 ug/kg, G36 50 ug/kg): no effect

Compound: CC(=O)c1ccc2c(c1)C1C=CCC1C(c1cc3c(cc1Br)OCO3)N2 (stereo not drawn) [G-1]
activation of PI3K (nuclear translocation of PH-RFP) (COS7 cells): no activation of PI3K | ER binding competition (ERα [4]; 10 µM): unable to detect significant competition

— article PMC3220788 (The Journal of steroid biochemistry and molecular biology, 2011)
